The values below come from ChEMBL document CHEMBL1147501, “Synthesis and nicotinic acetylcholine receptor binding affinities of 2- and 3-isoxazolyl-8-azabicyclo[3.2.1]octanes” (Bioorg Med Chem Lett, 2004).

Molecules are shown by their SMILES.

Experiment [1] can be described thus: Inhibition of [3H]-cytisine binding to neuronal nicotinic acetylcholine receptor of rat brain. The method, boiled down:
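Test compounds run as oxalate salts. Ki values are reported as mean ± SEM of three independent experiments, each performed in triplicate.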

Experiment [2] addresses Neuronal acetylcholine receptor (Rattus norvegicus) (UniProt P04757+P09483+P12389+P12390+P12392+P43144+Q9JLB5+P12391+P43143+P20420+Q05941). In words: Percent Inhibition of [3H]cytisine binding at neuronal nicotinic acetylcholine receptor in rat brain at 100 uM. Type of experiment: tissue-based.

On to `Cc1cc(C2=CC3CCC(C2)N3)on1` (configuration not stated), for which the Ki in experiment [1] came to 320 nM.
The compound `Clc1ccc(C2CC3CC[C@@H]2N3)cn1` (some centres not stated) yielded a Ki in experiment [1] of 0.79 nM.
In experiment [1], `CN1CCC[C@H]1c1ccccc1` displayed a Ki of 8 nM.
As to `Clc1ccc([C@H]2CCC3CCC2N3)cn1` (some centres not stated), in experiment [1], affinity was put at a Ki of 1.04 nM.
Regarding `Cc1cc(C2CCC3CC[C@@H]2N3)on1` (some centres not stated), the Ki in experiment [1] turned out to be 3 nM.
`Cc1cc(C2CC3CCC(C2)N3C)on1` (configuration not stated) showed an inhibition in experiment [2] of 40%. In experiment [1], the Ki was determined as 194 nM.
For `Cc1cc(C2CC3CCC(C2)N3)on1` (stereo in doubt; 15a), the affinity in experiment [1] corresponds to a Ki of 18000 nM.
`Cc1cc(C2CC[C@H]3CCC2N3C)on1` (some centres not stated) gave a Ki in experiment [1] of 1470 nM.
`Cc1cc(C2=CC3CCC(C2)N3C)on1` (configuration not stated) yielded a Ki in experiment [1] of 720 nM.
Regarding `Cc1cc(C2CC3CCC(C2)N3)on1` (stereo in doubt; 15b), in experiment [1], the Ki stood at 148 nM.
For `Cc1cc([C@@H]2CCC3CCC2N3)on1` (some centres not stated), the affinity in experiment [1] corresponds to a Ki of 26000 nM.
